Measurements taken from ChEMBL document CHEMBL4513216, “Probing the Open Global Health Chemical Diversity Library for Multistage-Active Starting Points for Next-Generation Antimalarials” (ACS Infect Dis, 2020).

Experiment: Toxicity liver stage against HepG2, at 10uM
Type: cell-based
Set-up: test concentration 10 uM, cell line HepG2-A16-CD81EGFP
Conditions: human, HepG2-A16-CD81EGFP cells; read-out: INHIBITION
Procedure, shortened: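 Uninfected HepG2-A16-CD81EGFP cells, 3 × 10^3 per well, 1536-well, plated on prespotted compound at 10 μM final, parasite-free screening media added to match infected plates; puromycin 10 μM positive, DMSO 0.5% negative; run in parallel with 48 h PbLuc assay at 37 °C, 5% CO2; viability by CellTiter-Glo luminescence, normalized to controls.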

Point of comparison: `CN1CCCC(C(=O)N2CCC(Oc3ccc(C#N)cn3)CC2)C1` (stereo not given), cytotoxicity at 10 µM -5.6%. Against it:
- CCS(=O)(=O)NCc1nc(C)cc(N2CCCCC2)n1 — higher, 6.79%
- CC1N(CC2CC2)C(=O)COC12CCN(C(=O)c1cccs1)CC2 (stereo not given) — higher, -3.64%
- Cc1noc(C)c1CN1C[C@@H](OCC(=O)N(C)C)[C@H]2OCCC[C@H]21 — higher, 12.1%
- Cc1noc(C2CCCN(C(=O)c3scnc3Cl)C2)n1 (stereo not given) — higher, 17.2%
- COc1ccc(CNCc2cc(Br)c3c(c2)OCO3)cc1 — higher, 12.1%
- Cc1nn(C)c(C)c1S(=O)(=O)NCC1(C(N)=O)CCOCC1 — higher, 14.9%
- c1cc2c(cc1CSCc1noc(C3CC3)n1)OCCO2 — higher, 10.4%
- COc1cc(CNCCn2cc(C)cn2)c2c(c1)CC(C)O2 (stereo not given) — higher, 19.1%
- COc1cc(CNCCn2cccn2)c2c(c1)CC(C)O2 (stereo not given) — higher, 13.7%
- O=C(Nc1ccc(Cl)cn1)C1CCCN(CCc2ccncc2)C1 (stereo not given) — lower, -8.87%
- CCOc1cc(CN(C)CCCC#N)ccc1OC(F)F — lower, -10.3%
- Cc1noc(CN2CC=C(c3c[nH]c4ncccc34)CC2)n1 — higher, 44.7%
- CC(NCc1cnc(C2CCC2)s1)c1cccc(-n2cccn2)c1 (stereo not given) — higher, 2.34%
- COc1cc(NCc2ncc[nH]2)ccc1Br — higher, 11.2%
- c1ccc(CNc2ccccc2N2CCCC2)nc1 — higher, 10.9%
- CCCN(C)CC1CCN(c2ccc(Br)c(C)n2)C1 (stereo not given) — higher, 14.8%
- Cc1ccc(CN2CCCC3(CCN(Cc4ccc(C)o4)C3)C2)o1 (stereo not given) — lower, -107%
- CC1=N[C@@]2(CC[C@@H]3CN(C(=O)NCc4cccc(F)c4)C[C@@H]32)C(=O)N1 — lower, -73.4%
- CN1CCN(Cc2noc(CCc3nc(-c4ccccc4)no3)n2)CC1 — higher, 6.41%
- O=C1O[C@@H]2CN(c3ccncc3)C[C@@H]2N1CCCc1ccc(F)cc1 — higher, -3.73%
- CCOC(=O)c1ccc(N2CCN(Cc3c(C)nn(C)c3Cl)CC2)nc1 — higher, 20.5%
- Cc1nc(NCc2noc(C3CCCO3)n2)c2sccc2n1 (stereo not given) — higher, 50.2%
- O=C(NCc1cccnc1N1CCCC(O)C1)c1ccsc1 (stereo not given) — higher, 14.3%
- Cc1nc(CNCc2cccnc2Oc2ccc(C)c(F)c2F)c[nH]1 — higher, 6.87%
- FC(F)Oc1ccccc1CN1CCCC(c2nccn2CC2CC2)C1 (stereo not given) — higher, 6.64%
- O=C(c1scc2c1OCCO2)N1CCOC(CCc2ccccc2)C1 (stereo not given) — higher, 10.5%
- CN(C)C1CCN(c2cc(-c3ccccc3)nc3ccnn23)C1 (stereo not given) — lower, -53.5%
- CN(C)C(=O)CN1CCCN(CC2CCOc3ccccc3C2)CC1 (stereo not given) — higher, -3.42%
- Cn1cnnc1CC1CCN(Cc2nn(C)c3cccc(Cl)c23)CC1 — higher, -1.62%
- Cc1nn(C)cc1-c1ccnc(N(C)Cc2cnn(C)c2)n1 — higher, 19.9%
- Cc1cccc2sc(NC(=O)CN3CCCC(O)(CO)C3)nc12 (stereo not given) — higher, 16.9%
- CSCc1ccc(N2CCC(C(O)Cc3ccccc3)CC2)nc1 (stereo not given) — higher, 2.45%
- Cc1nn(C)c2nc(N3CCC(C(O)Cc4ccccc4)CC3)sc12 (stereo not given) — higher, 28.2%
- CC(C)c1nc(CN(C)Cc2cnc(N3CCOCC3)nc2)no1 — higher, 10.1%
- Cc1noc(C)c1C(=O)NCc1ccc(N2CCC(C)CC2)nc1 — higher, 8.43%
- Cc1cnn(CC2CN(Cc3nc4ccccc4s3)CCO2)c1 (stereo not given) — higher, 0.639%
- O=C1NCCN1C1CCCN(Cc2coc(-c3ccc(F)cc3)n2)C1 (stereo not given) — higher, 8.63%
- CCOc1ccc(CN2CCN(C(=O)c3ccc(C)n3C)CC2)cc1 — higher, 19.2%
- CC(Cn1cccn1)NC(=O)N1CCN(Cc2cccnc2)CC1 (stereo not given) — lower, -18.2%
- Cc1cc(C[C@@H]2CCC[C@H]2NCc2ccccc2F)on1 — lower, -6.19%
- CC1(C)CC(N(Cc2cccnc2)Cc2cccc(F)c2)CC(C)(C)N1 — lower, -6.41%
- Cc1nc2c(cc1C(=O)O)CCN(CC1CC1)CC2 — lower, -154%
- COCCN1CCc2cc(C(=O)NC(C)C)c(NCC(C)C)nc2CC1 — lower, -163%
- c1cc(CNCc2ccc(-n3cncn3)nc2)cc(OC2CCCC2)c1 — higher, 2.3%
